# Measurements: ChEMBL document CHEMBL3616442, “Unconventional Knoevenagel-type indoles: Synthesis and cell-based studies for the identification of pro-apoptotic agents” (Eur J Med Chem, 2015)
# Experiments:
# [1] = system: PC-3; test: Growth inhibition of human PC3 cells after 48 hrs by sulforhodamine B assay; format: functional; conditions: PC-3, 48 h
# [2] = system: ACHN; test: Growth inhibition of human ACHN cells after 48 hrs by sulforhodamine B assay; format: functional
# Summary of the method: (§1)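 NCI 60-cell-line screen. Compounds tested at five 10-fold dilutions from 10^-4 to 10^-8 M. Cells exposed for the last 48 h of a 72 h incubation, growth estimated by sulforhodamine B protein assay. GI50 is the concentration giving 50% growth inhibition. Values beyond the tested range are expressed as greater or lesser than the extreme concentration.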
# [3] = system: K562; test: Growth inhibition of human K562 cells after 48 hrs by sulforhodamine B assay; format: functional; conditions: K562, 48 h; summary of the method: as §1
# [4] = system: DU-145; test: Growth inhibition of human DU145 cells after 48 hrs by sulforhodamine B assay; format: functional; conditions: DU-145, 48 h; summary of the method: as §1
# [5] = system: MCF7; test: Growth inhibition of human MCF7 cells after 48 hrs by sulforhodamine B assay; format: functional; conditions: MCF7, 48 h; summary of the method: as §1
# [6] = system: KM12; test: Growth inhibition of human KM12 cells after 48 hrs by sulforhodamine B assay; format: functional; conditions: KM12, 48 h; summary of the method: as §1
# [7] = system: MDA-MB-468; test: Growth inhibition of human MDA-MB-468 cells after 48 hrs by sulforhodamine B assay; format: functional; conditions: MDA-MB-468, 48 h; summary of the method: as §1
# [8] = system: SF-268; test: Growth inhibition of human SF268 cells after 48 hrs by sulforhodamine B assay; format: functional; conditions: SF-268, 48 h
# [9] = system: HL-60(TB); test: Growth inhibition of human HL-60(TB) cells after 48 hrs by sulforhodamine B assay; format: functional; conditions: HL-60, 48 h
# Summary of the method: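 NCI 60-cell-line screen, HL-60(TB) included. Compound given at five 10-fold dilutions from 10^-4 to 10^-8 M. Cells exposed for the last 48 h of a 72 h incubation. Growth or viability estimated by sulforhodamine B protein assay. GI50 is the concentration giving 50% growth inhibition. Values outside the tested range are reported as greater or less than the highest or lowest concentration.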
# [10] = Growth inhibition of human COLO205 cells after 48 hrs by sulforhodamine B assay; format: functional; conditions: COLO 205, 48 h; summary of the method: as §1
# [11] = system: U-251; test: Growth inhibition of human U251 cells after 48 hrs by sulforhodamine B assay; format: functional; conditions: U-251, 48 h
# [12] = system: NCI-H460; test: Growth inhibition of human NCI-H460 cells after 48 hrs by sulforhodamine B assay; format: functional; conditions: NCI-H460, 48 h; summary of the method: as §1
# [13] = Growth inhibition of human EKVX cells after 48 hrs by sulforhodamine B assay; format: functional; summary of the method: as §1
# [14] = Growth inhibition of human HOP92 cells after 48 hrs by sulforhodamine B assay; format: functional; conditions: HOP-92, 48 h; summary of the method: as §1
# [15] = system: NCI-H322M; test: Growth inhibition of human NCI-H322M cells after 48 hrs by sulforhodamine B assay; format: functional; summary of the method: as §1
# [16] = system: Malme-3M; test: Growth inhibition of human MALME-3M cells after 48 hrs by sulforhodamine B assay; format: functional; summary of the method: as §1
# [17] = system: SNB-19; test: Growth inhibition of human SNB19 cells after 48 hrs by sulforhodamine B assay; format: functional; conditions: SNB-19, 48 h
# [18] = Growth inhibition of human LOXIMVI cells after 48 hrs by sulforhodamine B assay; format: functional; conditions: LOX IMVI; summary of the method: as §1
# [19] = system: CAKI-1; test: Growth inhibition of human CAKI-1 cells after 48 hrs by sulforhodamine B assay; format: functional; conditions: CAKI-1, 48 h; summary of the method: as §1
# [20] = Growth inhibition of human BT549 cells after 48 hrs by sulforhodamine B assay; format: functional; conditions: BT-549, 48 h; summary of the method: as §1
# [21] = system: UO-31; test: Growth inhibition of human UO31 cells after 48 hrs by sulforhodamine B assay; format: functional; conditions: UO-31, 48 h
# [22] = system: SK-MEL-28; test: Growth inhibition of human SK-MEL-28 cells after 48 hrs by sulforhodamine B assay; format: functional; conditions: SK-MEL-28, 48 h
# [23] = system: NCI-H23; test: Growth inhibition of human NCI-H23 cells after 48 hrs by sulforhodamine B assay; format: functional; conditions: NCI-H23, 48 h; summary of the method: as §1
# [24] = system: NCI-H522; test: Growth inhibition of human NCI-H522 cells after 48 hrs by sulforhodamine B assay; format: functional; conditions: NCI-H522, 48 h; summary of the method: as §1
# [25] = system: M14; test: Growth inhibition of human M14 cells after 48 hrs by sulforhodamine B assay; format: functional; conditions: M14, 48 h; summary of the method: as §1
# [26] = system: HCT-116; test: Growth inhibition of human HCT116 cells after 48 hrs by sulforhodamine B assay; format: functional; conditions: HCT-116, 48 h; summary of the method: as §1
# [27] = system: SK-OV-3; test: Growth inhibition of human SKOV3 cells after 48 hrs by sulforhodamine B assay; format: functional; conditions: SK-OV-3, 48 h
# [28] = Growth inhibition of human SF295 cells after 48 hrs by sulforhodamine B assay; format: functional; conditions: SF-295, 48 h
# [29] = system: SW-620; test: Growth inhibition of human SW620 cells after 48 hrs by sulforhodamine B assay; format: functional; conditions: SW-620, 48 h
# [30] = system: MDA-MB-231; test: Growth inhibition of human MDA-MB-231 cells after 48 hrs by sulforhodamine B assay; format: functional; conditions: MDA-MB-231, 48 h; summary of the method: as §1
# [31] = system: T47D; test: Growth inhibition of human T47D cells after 48 hrs by sulforhodamine B assay; format: functional
# [32] = Growth inhibition of human MOLT4 cells after 48 hrs by sulforhodamine B assay; format: functional; conditions: MOLT-4, 48 h; summary of the method: as §1
# [33] = system: HT-29; test: Growth inhibition of human HT-29 cells after 48 hrs by sulforhodamine B assay; format: functional; conditions: HT-29, 48 h; summary of the method: as §1
# [34] = system: HOP-62; test: Growth inhibition of human HOP62 cells after 48 hrs by sulforhodamine B assay; format: functional; conditions: HOP-62, 48 h; summary of the method: as §1
# [35] = system: MDA-MB-435; test: Growth inhibition of human MDA-MB-435 cells after 48 hrs by sulforhodamine B assay; format: functional; conditions: MDA-MB-435, 48 h; summary of the method: as §1
# [36] = system: SN12C; test: Growth inhibition of human SN12C cells after 48 hrs by sulforhodamine B assay; format: functional
# [37] = system: OVCAR-4; test: Growth inhibition of human OVCAR4 cells after 48 hrs by sulforhodamine B assay; format: functional; conditions: OVCAR-4, 48 h; summary of the method: as §1
# [38] = Growth inhibition of human NCI-ADR-RES cells after 48 hrs by sulforhodamine B assay; format: functional; summary of the method: as §1
# [39] = Growth inhibition of human RPMI8226 cells after 48 hrs by sulforhodamine B assay; format: functional; conditions: RPMI-8226, 48 h
# [40] = system: MT4; test: Antiproliferative activity against human MT4 cells after 96 hrs by MTT assay; format: functional, cell-based; conditions: MT4, 96 h
# Summary of the method: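 Exponentially growing MT-4 cells (CD4+ human T-cells carrying integrated HTLV-1 genome), seeded at 1×10^5 cells/mL in RPMI-1640 with 10% FCS and antibiotics. Serial dilutions of compound (DMSO stock 100 mM, diluted in medium), 37 °C, 5% CO₂, 96 h. Viability read by MTT. 50% inhibition versus untreated controls by linear regression. Mean ± SD of three independent determinations.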
# [41] = system: SK-MEL-2; test: Growth inhibition of human SK-MEL-2 cells after 48 hrs by sulforhodamine B assay; format: functional; conditions: SK-MEL-2, 48 h
# [42] = system: OVCAR-5; test: Growth inhibition of human OVCAR5 cells after 48 hrs by sulforhodamine B assay; format: functional; conditions: OVCAR-5, 48 h
# [43] = system: SR; test: Growth inhibition of human SR cells after 48 hrs by sulforhodamine B assay; format: functional
compound,measurement,setting,value
COc1ccc(-c2[nH]c3ccccc3c2C=C(C#N)C#N)cc1,GI50,[1],0.547 µM
same,GI50,[2],2.3 µM
same,GI50,[3],0.343 µM
same,GI50,[4],0.484 µM
same,GI50,[5],0.347 µM
same,GI50,[6],0.374 µM
same,GI50,[7],0.418 µM
same,GI50,[8],0.709 µM
same,GI50,[9],0.271 µM
same,GI50,[10],0.223 µM
same,GI50,[11],0.483 µM
same,GI50,[12],0.359 µM
same,GI50,[13],0.656 µM
same,GI50,[14],1.2 µM
same,GI50,[15],0.49 µM
same,GI50,[16],0.874 µM
same,GI50,[17],1.8 µM
same,GI50,[18],1.8 µM
same,GI50,[19],0.679 µM
same,GI50,[20],0.769 µM
same,GI50,[21],2.8 µM
same,GI50,[22],1.2 µM
same,GI50,[23],0.6 µM
same,GI50,[24],0.798 µM
same,GI50,[25],0.295 µM
same,GI50,[26],0.411 µM
same,GI50,[27],0.445 µM
same,GI50,[28],0.336 µM
same,GI50,[29],0.44 µM
same,GI50,[30],0.562 µM
same,GI50,[31],0.481 µM
same,GI50,[32],0.578 µM
same,GI50,[33],0.354 µM
same,GI50,[34],1.2 µM
same,GI50,[35],0.128 µM
same,GI50,[36],1.2 µM
same,GI50,[37],0.798 µM
same,GI50,[38],0.343 µM
same,GI50,[39],0.49 µM
same,EC50,[40],0.3 µM
same,GI50,[41],0.763 µM
same,GI50,[42],1.8 µM
COC(=O)/C(=C\c1c(-c2ccccc2)[nH]c2ccccc12)S(C)(=O)=O,GI50,[1],4.2 µM
same,GI50,[2],9.2 µM
same,GI50,[4],2.5 µM
same,GI50,[5],2.9 µM
same,GI50,[43],8.1 µM
same,GI50,[6],1.5 µM
same,GI50,[7],5.4 µM
same,GI50,[8],4.3 µM
same,GI50,[9],3.4 µM
same,GI50,[10],4.4 µM
same,GI50,[11],3.6 µM
same,GI50,[12],3.5 µM
same,GI50,[13],8.9 µM
same,GI50,[14],6.6 µM
same,GI50,[15],7.4 µM
same,GI50,[16],12.2 µM
same,GI50,[17],8.7 µM
same,GI50,[18],5.1 µM
same,GI50,[19],1.8 µM
same,GI50,[20],4.3 µM
same,GI50,[21],5.5 µM
same,GI50,[22],6 µM
same,GI50,[23],8 µM
same,GI50,[24],3.1 µM
same,GI50,[25],3.3 µM
same,GI50,[26],4.2 µM
same,GI50,[27],12.1 µM
same,GI50,[28],3.1 µM
same,GI50,[29],2.9 µM
same,GI50,[30],2.4 µM
same,GI50,[31],2.8 µM
same,GI50,[32],4.7 µM
same,GI50,[33],3.6 µM
same,GI50,[34],10.7 µM
same,GI50,[35],0.671 µM
same,GI50,[36],3.1 µM
same,GI50,[37],6.2 µM
same,GI50,[38],3.3 µM
same,GI50,[39],6.2 µM
same,EC50,[40],0.4 µM
same,GI50,[41],11.8 µM
same,GI50,[42],19.6 µM
N#CC(C#N)=Cc1c(-c2ccccc2)[nH]c2ccccc12,GI50,[1],3 µM
same,GI50,[2],7.3 µM
same,GI50,[3],0.478 µM
same,GI50,[4],3.3 µM
same,GI50,[5],1.1 µM
same,GI50,[6],0.684 µM
same,GI50,[7],1 µM
same,GI50,[8],13.4 µM
same,GI50,[9],1.8 µM
same,GI50,[10],1.8 µM
same,GI50,[11],1.2 µM
same,GI50,[12],2.1 µM
same,GI50,[13],5.8 µM
same,GI50,[14],7.7 µM
same,GI50,[15],11.4 µM
same,GI50,[16],26 µM
same,GI50,[17],5.7 µM
same,GI50,[18],3.3 µM
same,GI50,[19],6.1 µM
same,GI50,[20],9.4 µM
same,GI50,[21],11.1 µM
same,GI50,[22],5.1 µM
same,GI50,[23],4.7 µM
same,GI50,[24],9.6 µM
same,GI50,[25],1.9 µM
same,GI50,[26],2.3 µM
same,GI50,[27],6 µM
same,GI50,[28],1.6 µM
same,GI50,[29],0.539 µM
same,GI50,[30],1.8 µM
same,GI50,[31],4.6 µM
same,GI50,[32],43.2 µM
same,GI50,[33],0.526 µM
same,GI50,[34],11.3 µM
same,GI50,[35],0.246 µM
same,GI50,[36],6.8 µM
same,GI50,[37],5.2 µM
same,GI50,[38],0.826 µM
same,GI50,[39],0.582 µM
same,EC50,[40],0.4 µM
same,GI50,[41],27.6 µM
same,GI50,[42],19.7 µM
